Data from ChEMBL document CHEMBL3272325, “Structure-activity relationships of dimeric Catharanthus alkaloids. 1. Deacetylvinblastine amide (vindesine) sulfate” (J Med Chem, 1978).

Assays:
[1] = tested on: B16; assay: Antitumor activity against mouse B16 cells allografted in B6D2F1 mouse assessed as increase in life span at 1.08 mg/kg/day, ip administered on day 1, 5 and 9 measured for 56 days relative to untreated control; format: functional; details: route intraperitoneal
Summary of the method: (§1)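 Male B6D2F1 mice implanted ip on day 0 with 0.25 mL of a 20% (w/v) B16 melanoma brei. Alkaloid sulfate salts given ip on days 1, 5, 9 or on days 5, 9, 13, groups of 10, against 30 untreated controls. Read-outs: median survival time with range of individual deaths, and percent increase in life span, with survivors counted on day 56.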

[2] = tested on: Homo sapiens; assay: Neurotoxicity in human assessed as neutropenia at 3 to 4 mg/m'2, iv once weekly dosed through push technique; format: toxicity, organism-based; details: in vivo
[3] = tested on: B16; assay: Antitumor activity against mouse B16 cells allografted in B6D2F1 mouse assessed as mean survival time at 1.08 mg/kg/day, ip administered on day 5, 9 and 13 (reference value: 20.0 days); format: functional; details: route intraperitoneal; summary of the method: as §1
[4] = tested on: B16; assay: Antitumor activity against mouse B16 cells allografted in B6D2F1 mouse assessed as mean survival time at 3 mg/kg/day, ip administered on day 1, 5 and 9 (reference value: 20.0 days); format: functional; details: route intraperitoneal; summary of the method: as §1
[5] = Antitumor activity against mouse Ridgeway osteogenic sarcoma cells allografted in mouse at 0.2 to 0.3 mg/kg/day, ip; format: functional; details: route intraperitoneal
Summary of the method: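 Ridgeway osteogenic sarcoma and Gardner lymphosarcoma in mice, with sulfate salts given ip daily on days 1-9. Tumor growth inhibition versus controls scored in bands: +++ = 75-100%, ++ = 50-75%, ± = under 25%.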

[6] = tested on: Friend murine leukemia virus; assay: Antimicrobial activity against Friend leukemia virus infected in mouse assessed as inhibition of spleen enlargement at 0.2 mg/kg/day, iv for 10 days relative to untreated control; format: functional; details: 240 h
Summary of the method: (§2)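 DBA/2 mice bearing Friend leukemia virus were dosed iv for 10 days. Spleen enlargement was compared with untreated controls.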

[7] = tested on: P388; assay: Antitumor activity against mouse P388 cells allografted in mouse assessed as increase in life span at 6 mg/kg/day, ip after 1 day; format: functional; details: 24 h, route intraperitoneal
Summary of the method: (§3)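 P388 ascites implanted ip in mice, 10 animals per group. Sulfate salts given ip either daily on days 1-9 or as a single dose on day 1. Median life span was calculated using all deaths and survivors. Percent increase in life span was taken over untreated controls. The highest nontoxic dose was noted.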

[8] = tested on: B16; assay: Antitumor activity against mouse B16 cells allografted in C57Bl/6 mouse assessed as mean survival time at 0.9 mg/kg/day, ip administered on day 1, 5 and 9 (reference value: 24.6 days); format: functional; details: route intraperitoneal
[9] = tested on: B16; assay: Antitumor activity against mouse B16 cells allografted in B6D2F1 mouse assessed as increase in life span at 0.389 mg/kg/day, ip administered on day 1, 5 and 9 measured for 56 days relative to untreated control; format: functional; details: route intraperitoneal; summary of the method: as §1
[10] = tested on: P388; assay: Antitumor activity against mouse P388 cells allografted in mouse assessed as increase in life span at 0.9 mg/kg/day, ip administered from day 1 to day 9 relative to untreated control; format: functional; details: route intraperitoneal; summary of the method: as §3
[11] = tested on: P388; assay: Antitumor activity against mouse P388 cells allografted in mouse assessed as increase in life span at 4 mg/kg/day, ip after 1 day; format: functional; details: 24 h, route intraperitoneal; summary of the method: as §3
[12] = tested on: B16; assay: Antitumor activity against mouse B16 cells allografted in B6D2F1 mouse assessed as mean survival time at 1.8 mg/kg/day, ip administered on day 1, 5 and 9 (reference value: 20.0 days); format: functional; details: route intraperitoneal; summary of the method: as §1
[13] = tested on: Friend murine leukemia virus; assay: Antimicrobial activity against Friend leukemia virus infected in mouse assessed as inhibition of spleen enlargement at 0.25 mg/kg/day, iv for 10 days relative to untreated control; format: functional; details: 240 h; summary of the method: as §2
[14] = tested on: B16; assay: Antitumor activity against mouse B16 cells allografted in B6D2F1 mouse assessed as increase in life span at 1.08 mg/kg/day, ip administered on day 5, 9 and 13 measured for 56 days relative to untreated control; format: functional; details: route intraperitoneal; summary of the method: as §1
[15] = Acute toxicity in rat; format: organism-based; details: in vivo
[16] = tested on: P388; assay: Antitumor activity against mouse P388 cells allografted in mouse assessed as increase in life span at 0.6 mg/kg/day, ip administered from day 1 to day 9 relative to untreated control; format: functional; details: route intraperitoneal; summary of the method: as §3
[17] = tested on: P388; assay: Antitumor activity against mouse P388 cells allografted in mouse assessed as increase in life span at 0.4 mg/kg/day, ip administered from day 1 to day 9 relative to untreated control; format: functional; details: route intraperitoneal; summary of the method: as §3
[18] = tested on: B16; assay: Antitumor activity against mouse B16 cells allografted in B6D2F1 mouse assessed as increase in life span at 1.8 mg/kg/day, ip administered on day 1, 5 and 9 measured for 56 days relative to untreated control; format: functional; details: route intraperitoneal; summary of the method: as §1
[19] = tested on: Rhesus monkey; assay: Neurotoxicity in iv dosed monkey assessed as peripheral neuropathy; details: in vivo
[20] = tested on: B16; assay: Antitumor activity against mouse B16 cells allografted in B6D2F1 mouse assessed as increase in life span at 0.648 mg/kg/day, ip administered on day 1, 5 and 9 measured for 56 days relative to untreated control; format: functional; details: route intraperitoneal; summary of the method: as §1

## CC[C@]1(O)C[C@@H]2CN(CCc3c([nH]c4ccccc34)[C@@](C(=O)OC)(c3cc4c(cc3OC)N(C)[C@H]3[C@@](O)(C(N)=O)[C@H](O)[C@]5(CC)C=CCN6CC[C@]43[C@@H]65)C2)C1.O=S(=O)(O)O [VINDESINE SULFATE]
[1]
  ILS at 1.08 mg/kg/day: 110%
[2]
  Activity: Toxic
[3]
  MST: 31.5 days
[4]
  MST: 47.5 days
[5]
  TGI: 75%
[6]
  inhibition in vivo at 0.2 mg/kg/day: 80%
[7]
  ILS at 6 mg/kg/day: 109%
[8]
  MST: 39.3 days
[9]
  ILS at 0.389 mg/kg/day: 85%
[10]
  ILS at 0.9 mg/kg/day: 177%
[11]
  ILS at 4 mg/kg/day: 77%
[12]
  MST: 48.5 days
[13]
  inhibition in vivo at 0.25 mg/kg/day: 90%
[14]
  ILS at 1.08 mg/kg/day: 58%
[15]
  LD50: 2 mg/kg
[16]
  ILS at 0.6 mg/kg/day: 213%
[17]
  ILS at 0.4 mg/kg/day: 172%
[18]
  ILS at 1.8 mg/kg/day: 142%
[19]
  Activity: Non-toxic
[20]
  ILS at 0.648 mg/kg/day: 75%
